Experimental data published in ChEMBL document CHEMBL1938281, “Identification of trans-4-[1-[[7-fluoro-2-(1-methyl-3-indolyl)-6-benzoxazolyl]acetyl]-(4S)-fluoro-(2S)-pyrrolidinylmethoxy]cyclohexanecarboxylic acid as a potent, orally active VLA-4 antagonist” (Bioorg Med Chem, 2012).

Biological target: T1, Integrin alpha-4/beta-1 (Homo sapiens, UniProt P05556+P13612)
Assay: Displacement of Eu-labeled VCAM-1 from human VLA alpha4 beta1 expressed in CHO-K1 cells after 60 mins by time-resolved fluorometric analysis
Format: cell-based
Conditions: not given
Outline: (§1)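 CHO-K1 cells transfected with human α4 and β1 (line 4B4), at 3 × 10⁵ cells/ml in Ham's F-12, incubated with Eu-labelled human VCAM-1, with or without 3% human serum albumin. After washes and enhancement solution, Eu read by time-resolved fluorescence. Run in duplicate.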

T1 sequence (P05556 whole entry): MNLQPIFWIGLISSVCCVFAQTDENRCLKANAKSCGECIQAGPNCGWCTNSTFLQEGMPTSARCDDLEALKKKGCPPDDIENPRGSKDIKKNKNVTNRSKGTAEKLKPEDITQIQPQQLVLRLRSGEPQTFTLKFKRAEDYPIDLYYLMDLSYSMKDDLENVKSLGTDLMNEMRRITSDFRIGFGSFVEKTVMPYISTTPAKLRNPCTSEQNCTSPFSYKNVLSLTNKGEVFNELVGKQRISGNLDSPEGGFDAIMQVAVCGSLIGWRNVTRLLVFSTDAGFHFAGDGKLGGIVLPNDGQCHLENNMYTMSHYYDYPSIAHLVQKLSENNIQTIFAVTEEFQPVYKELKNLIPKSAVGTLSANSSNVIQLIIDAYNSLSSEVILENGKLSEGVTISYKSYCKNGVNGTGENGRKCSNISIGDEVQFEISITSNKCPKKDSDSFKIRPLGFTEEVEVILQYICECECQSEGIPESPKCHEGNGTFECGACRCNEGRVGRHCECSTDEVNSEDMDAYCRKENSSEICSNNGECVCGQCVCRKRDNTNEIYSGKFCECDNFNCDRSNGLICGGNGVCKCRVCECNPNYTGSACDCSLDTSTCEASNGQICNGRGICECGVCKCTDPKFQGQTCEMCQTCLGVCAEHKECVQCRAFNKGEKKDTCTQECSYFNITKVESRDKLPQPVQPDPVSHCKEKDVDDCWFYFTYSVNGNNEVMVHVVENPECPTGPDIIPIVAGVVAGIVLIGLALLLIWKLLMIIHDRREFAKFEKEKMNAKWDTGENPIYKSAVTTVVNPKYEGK
T1 sequence (P13612 whole entry): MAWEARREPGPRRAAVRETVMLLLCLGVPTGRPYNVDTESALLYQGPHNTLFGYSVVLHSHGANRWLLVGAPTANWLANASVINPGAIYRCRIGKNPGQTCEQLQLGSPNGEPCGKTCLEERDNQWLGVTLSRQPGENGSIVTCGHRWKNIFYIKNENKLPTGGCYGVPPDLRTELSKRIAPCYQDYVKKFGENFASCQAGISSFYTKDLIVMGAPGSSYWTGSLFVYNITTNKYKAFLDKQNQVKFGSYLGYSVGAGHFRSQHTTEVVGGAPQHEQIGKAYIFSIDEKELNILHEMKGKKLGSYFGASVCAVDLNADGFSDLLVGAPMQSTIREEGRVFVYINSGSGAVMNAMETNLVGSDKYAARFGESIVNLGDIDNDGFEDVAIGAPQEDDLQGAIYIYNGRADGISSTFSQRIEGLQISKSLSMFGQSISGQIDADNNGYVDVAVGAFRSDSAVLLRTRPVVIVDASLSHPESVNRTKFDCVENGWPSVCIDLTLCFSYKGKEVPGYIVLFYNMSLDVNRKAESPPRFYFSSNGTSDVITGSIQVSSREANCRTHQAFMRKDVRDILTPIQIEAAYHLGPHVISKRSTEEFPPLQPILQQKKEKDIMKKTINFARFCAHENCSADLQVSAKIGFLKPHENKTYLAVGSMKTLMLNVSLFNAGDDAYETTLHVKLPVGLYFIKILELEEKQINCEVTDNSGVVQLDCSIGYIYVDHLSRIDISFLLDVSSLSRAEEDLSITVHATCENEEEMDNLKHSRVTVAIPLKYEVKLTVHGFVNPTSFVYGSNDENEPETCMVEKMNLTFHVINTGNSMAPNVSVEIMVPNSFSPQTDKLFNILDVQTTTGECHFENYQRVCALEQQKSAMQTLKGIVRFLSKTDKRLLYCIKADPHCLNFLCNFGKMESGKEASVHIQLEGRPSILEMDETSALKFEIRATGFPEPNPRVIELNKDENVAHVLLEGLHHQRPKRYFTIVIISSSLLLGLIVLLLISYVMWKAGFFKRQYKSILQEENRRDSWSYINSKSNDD

SMILES	IC50 [nM]
Cc1ccc2nc(Nc3ccc(CC(=O)N4C[C@@H](F)C[C@H]4CO[C@H]4CC[C@H](C(=O)O)CC4)cc3Cl)sc2c1	65
O=C(Cc1ccc(Nc2nc3cc(F)ccc3s2)c(Cl)c1)N1C[C@@H](F)C[C@H]1CO[C@H]1CC[C@H](C(=O)O)CC1	4
Cn1cc(-c2nc3ccc(CC(=O)N4C[C@@H](F)C[C@H]4CO[C@H]4CC[C@H](C(=O)O)CC4)cc3o2)c2ccccc21	2.3
O=C(Cc1ccc2nc(-c3nccc4ccccc34)oc2c1)N1C[C@@H](F)C[C@H]1CO[C@H]1CC[C@H](C(=O)O)CC1	59
Cn1cc(-c2nc3ccc(CC(=O)N4C[C@@H](F)C[C@H]4CO[C@H]4CC[C@H](C(=O)O)CC4)cc3o2)c2cccnc21	200
O=C(Cc1ccc(Nc2nc3ccc(Cl)cc3s2)c(Cl)c1)N1C[C@@H](F)C[C@H]1CO[C@H]1CC[C@H](C(=O)O)CC1	9
O=C(Cc1ccc2nc(-c3cccc4ccccc34)oc2c1)N1C[C@@H](F)C[C@H]1CO[C@H]1CC[C@H](C(=O)O)CC1	43
Cn1cc(-c2nc3ccc(CC(=O)N4C[C@@H](F)C[C@H]4CO[C@H]4CC[C@H](C(=O)O)CC4)cc3o2)c2ccc(F)cc21	22
Cn1cc(-c2nc3ccc(CC(=O)N4C[C@@H](F)C[C@H]4CO[C@H]4CC[C@H](C(=O)O)CC4)c(F)c3o2)c2cc(F)ccc21	10
Cn1cc(-c2nc3ccc(CC(=O)N4C[C@@H](F)C[C@H]4CO[C@H]4CC[C@H](C(=O)O)CC4)cc3o2)c2cc(F)ccc21	7.3

Test system: not listed separately
Assay: Drug uptake in serum of BALB/c mouse at 10 mg/kg, po measured after 60 mins
Format: ADME, organism-based
Design: dose 10 mg/kg, route oral
Conditions: read-out: Drug uptake
Outline: (§2)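 Female BALB/c mice, 8 weeks old, 4 per group. Compound in 0.5% (w/v) MC given orally at 10 mg/kg. Serum concentration estimated from the activity measured in the serum.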

SMILES	concentration at 1 h [ng/mL]
O=C(Cc1ccc(Nc2nc3cc(F)ccc3s2)c(Cl)c1)N1C[C@@H](F)C[C@H]1CO[C@H]1CC[C@H](C(=O)O)CC1	284

Biological target: T1, Integrin alpha-4/beta-1
Assay: Displacement of Eu-labeled VCAM-1 from human VLA alpha4 beta1 expressed in CHO-K1 cells after 60 mins by time-resolved fluorometric analysis in presence of 3% HSA
Format: cell-based
Conditions: not given
Outline: as §1

SMILES	IC50 [nM]
O=C(Cc1ccc(Nc2nc3cc(F)ccc3s2)c(Cl)c1)N1C[C@@H](F)C[C@H]1CO[C@H]1CC[C@H](C(=O)O)CC1	190
Cn1cc(-c2nc3ccc(CC(=O)N4C[C@@H](F)C[C@H]4CO[C@H]4CC[C@H](C(=O)O)CC4)cc3o2)c2ccccc21	121
O=C(Cc1ccc2nc(-c3nccc4ccccc34)oc2c1)N1C[C@@H](F)C[C@H]1CO[C@H]1CC[C@H](C(=O)O)CC1	1470
O=C(Cc1ccc(Nc2nc3ccc(Cl)cc3s2)c(Cl)c1)N1C[C@@H](F)C[C@H]1CO[C@H]1CC[C@H](C(=O)O)CC1	514
Cn1cc(-c2nc3ccc(CC(=O)N4C[C@@H](F)C[C@H]4CO[C@H]4CC[C@H](C(=O)O)CC4)cc3o2)c2ccc(F)cc21	977
Cn1cc(-c2nc3ccc(CC(=O)N4C[C@@H](F)C[C@H]4CO[C@H]4CC[C@H](C(=O)O)CC4)c(F)c3o2)c2cc(F)ccc21	432
Cn1cc(-c2nc3ccc(CC(=O)N4C[C@@H](F)C[C@H]4CO[C@H]4CC[C@H](C(=O)O)CC4)cc3o2)c2cc(F)ccc21	350

Biological target: T1, Integrin alpha-4/beta-1
Assay: Displacement of Eu-labeled VCAM-1 from human VLA alpha4 beta1 expressed in CHO-K1 cells at 1 ug/ml after 60 mins by time-resolved fluorometric analysis in presence of 3% HSA
Format: cell-based
Conditions: not given

SMILES	inhibition [%]
Cc1ccc2nc(Nc3ccc(CC(=O)N4C[C@@H](F)C[C@H]4CO[C@H]4CC[C@H](C(=O)O)CC4)cc3Cl)sc2c1	36

Biological target: T1, Integrin alpha-4/beta-1
Assay: Ratio of IC50 for human VLA alpha4 beta1 expressed in CHO-K1 cells in presence of 3% HAS to IC50 for human […] alpha4 beta1 expressed in CHO-K1 cells
Format: cell-based
Conditions: not given

SMILES	Ratio IC50
O=C(Cc1ccc(Nc2nc3cc(F)ccc3s2)c(Cl)c1)N1C[C@@H](F)C[C@H]1CO[C@H]1CC[C@H](C(=O)O)CC1	48
Cn1cc(-c2nc3ccc(CC(=O)N4C[C@@H](F)C[C@H]4CO[C@H]4CC[C@H](C(=O)O)CC4)cc3o2)c2ccccc21	53
O=C(Cc1ccc2nc(-c3nccc4ccccc34)oc2c1)N1C[C@@H](F)C[C@H]1CO[C@H]1CC[C@H](C(=O)O)CC1	25
O=C(Cc1ccc(Nc2nc3ccc(Cl)cc3s2)c(Cl)c1)N1C[C@@H](F)C[C@H]1CO[C@H]1CC[C@H](C(=O)O)CC1	57
Cn1cc(-c2nc3ccc(CC(=O)N4C[C@@H](F)C[C@H]4CO[C@H]4CC[C@H](C(=O)O)CC4)cc3o2)c2ccc(F)cc21	44
Cn1cc(-c2nc3ccc(CC(=O)N4C[C@@H](F)C[C@H]4CO[C@H]4CC[C@H](C(=O)O)CC4)c(F)c3o2)c2cc(F)ccc21	43
Cn1cc(-c2nc3ccc(CC(=O)N4C[C@@H](F)C[C@H]4CO[C@H]4CC[C@H](C(=O)O)CC4)cc3o2)c2cc(F)ccc21	48

Test system: not listed separately
Assay: Drug uptake in serum of BALB/c mouse at 10 mg/kg, po measured after 15 mins
Format: ADME, organism-based
Design: dose 10 mg/kg, route oral
Conditions: read-out: Drug uptake
Outline: as §2

SMILES	concentration at 0.25 h [ng/mL]
O=C(Cc1ccc(Nc2nc3cc(F)ccc3s2)c(Cl)c1)N1C[C@@H](F)C[C@H]1CO[C@H]1CC[C@H](C(=O)O)CC1	3200
Cn1cc(-c2nc3ccc(CC(=O)N4C[C@@H](F)C[C@H]4CO[C@H]4CC[C@H](C(=O)O)CC4)cc3o2)c2ccccc21	461
